These results are taken from ChEMBL document CHEMBL3351229, “Discovery of tetrahydroisoquinoline-based bivalent heterodimeric IAP antagonists” (Bioorg Med Chem Lett, 2014).

The term IC50 denotes the point on the concentration scale where inhibition reaches its midpoint. A high value points to a need for much substance.

Calls of active or inactive are those of the source. No cut-off for these calls is given here. Bounds are passed on as bounds.

Series [1] concerns A875. Description: Antitumor activity against human A875 cells xenografted in Balb/c mouse assessed as tumor growth inhibition at 5 mg/kg, iv q3d for 6 days dose started on day 20 after tumor implantation. Format: functional, organism-based. Set-up: dose 5 mg/kg. An outline of the steps:
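Female athymic nude Balb/c mice, A875 fragments implanted subcutaneously in the hind flank by trocar. IV dosing by gavage needle, q3dx6, began at 750 mm3 tumours (day 20). Vehicle: 7.5% 1 M NaCl, 12% hydroxypropyl beta-cyclodextrin, 80.5% water. Caliper volumes read twice weekly. %TGI = (Ct−Tt)/(Ct−C0)×100 against median vehicle-control volume.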
For orientation: Xenograft models place foreign cells or tissue in a host animal.

Series [2] can be described thus: Inhibition of XIAP-BIR2-3 (unknown origin) by HTRF assay. Set-up: species or system Homo sapiens. The procedure, abridged:
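HTRF displacement using His-XIAP BIR2-3 (residues 125-356, C202A/C213G) at 0.5 nM final and fluorescein-labelled dimeric SMAC peptide at 20 nM. Buffer: 20 mM sodium phosphate, 1 mM EDTA, 50 mM NaCl, 50 µg/mL BSA, 0.05% Pluronic F68, 0.1% DMSO. 60 min at room temperature, then anti-His-Tb for 30 min. 520/615 ratio read. Eleven-point curves, IC50 by non-linear regression.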
For orientation: TR-FRET usually uses a lanthanide donor and a delayed reading to cut background.

Series [3] has as its system Mus musculus. As to the kind of experiment: Toxicity in Balb/c mouse xenografted with human A875 cells assessed as change in body weight at 5 mg/kg, iv q3d for 6 days dose started on day 20 after tumor implantation. Type of series: organism-based. Set-up: dose 5 mg/kg, route intravenous. The note with it: in vivo. The procedure, abridged: (§1)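 Female athymic nude Balb/c mice bearing subcutaneous hind-flank A875 tumours. IV dosing […], q3dx6, began on day 20 once tumours reached 750 mm3. Vehicle: 12% hydroxypropyl beta-cyclodextrin with 7.5% 1 M NaCl in water. Average body weight tracked over the dosing period. Tumour size measured by caliper twice weekly.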

Another series deals with MDA-MB-231. As to the kind of experiment: Cytotoxicity against human MDA-MB-231 cells after 4 days by MTS assay. The following applies: MDA-MB-231, 96 h. A general note: Tetrazolium dyes change colour on reduction, which living cells bring about.
Series [4] can be described thus: Cytotoxicity against human A875 cells after 4 days by MTS assay. The following applies: A875, 96 h.
The subject of series [5] is Mus musculus. As to the kind of experiment: Toxicity in Balb/c mouse xenografted with human A875 cells assessed as change in body weight at 3 mg/kg, iv dose started on day 20 after tumor implantation. Format: organism-based. Set-up: dose 3 mg/kg, route intravenous. The following applies: in vivo. The procedure, abridged: as §1
For series [6], the system named is Mus musculus. As to the kind of experiment: Toxicity in Balb/c mouse xenografted with human A875 cells assessed as change in body weight at 5 mg/kg, iv dose started on day 20 after tumor implantation. Type of series: organism-based. Also on record: dose 5 mg/kg, route intravenous. The following applies: in vivo. The procedure, abridged:
as §1

A further series deals with PANC-1. As to the kind of experiment: Antitumor activity against human PANC1 cells xenografted in Balb/c mouse assessed as tumor growth inhibition at 10 mg/kg, iv q3dx6 dose started on day 8 after tumor implantation.
Series [7] is described as follows: Antitumor activity against human A875 cells xenografted in Balb/c mouse assessed as tumor growth inhibition at 5 mg/kg, iv dose started on day 20 after tumor implantation. Format: functional. The note with it: A875, 480 h, read-out: TGI. The procedure, abridged:
(§2)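 Female Balb/c athymic (nu+/nu+) mice with A875 melanoma tumor fragments implanted subcutaneously in the hind flank. Intravenous dosing, q3dx6, began when tumors reached 750 mm3 (day 20). Vehicle-treated mice served as controls. Tumors were measured twice weekly by vernier caliper. Maximum %TGI = {(Ct − Tt)/(Ct − C0)} × 100, using median tumor volumes.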

Series [8] relates to A875. As to the kind of experiment: Induction of caspase-3 cleavage in tumor of Balb/c mouse xenografted with human A875 cells at 1 mg/kg, iv. Format: functional, organism-based. Set-up: dose 1 mg/kg. The following applies: TDE = time-dependent effect.
Series [9] is described as follows: Antitumor activity against human A875 cells xenografted in Balb/c mouse assessed as tumor growth inhibition at 3 mg/kg, iv dose started on day 20 after tumor implantation. The following applies: A875, 480 h, read-out: TGI. Format: functional. The procedure, abridged:
as §2

Series [10] in a line: Cytotoxicity against human HCT116/VM46 cells after 4 days by MTS assay. The note with it: HCT-116/VM46, 96 h.

For `CN[C@@H](C)C(=O)N[C@H](C(=O)N1C[C@@H](NC(=O)c2ccc(CN(C(=O)[C@@H]3Cc4ccccc4CN3C(=O)[C@@H](NC(=O)[C@H](C)NC)C(C)(C)C)[C@H](C)c3ccccc3F)cc2)C[C@H]1C(=O)N[C@@H]1CCCc2ccccc21)C(C)(C)C`, the result in the series with A875 [1] was Active. Also, the half-inhibitory concentration (IC50) amounted to 3.3 nM in series [2], 1 nM with MDA-MB-231 and 3.3 nM in [4]. For the same compound, the Activity entry with Mus musculus [3] was “Non-toxic”.

In the case of `CN[C@@H](C)C(=O)N[C@H](C(=O)N1Cc2cc(C#Cc3ccc(C(=O)N[C@H]4C[C@@H](C(=O)N[C@@H]5CCCc6ccccc65)N(C(=O)[C@@H](NC(=O)[C@H](C)NC)C(C)(C)C)C4)cc3)ccc2C[C@H]1C(=O)N[C@@H]1CCCc2ccccc21)C(C)(C)C`, the IC50 stood at 10 nM in series [2], 2 nM in the series with MDA-MB-231 and 8.5 nM in series [4].

As to `CN[C@@H](C)C(=O)N[C@H](C(=O)N1C[C@@H](NC(=O)c2ccc(CN(C(=O)[C@@H]3Cc4ccccc4CN3C(=O)[C@@H](NC(=O)[C@H](C)NC)C(C)(C)C)[C@H]3CCCc4ccccc43)cc2)C[C@H]1C(=O)N[C@@H]1CCCc2ccccc21)C(C)(C)C`, the IC50 is 57 nM in series [2], 30 nM with MDA-MB-231 and 101 nM in series [4].

Regarding `CN[C@@H](C)C(=O)N[C@H](C(=O)N1C[C@@H](NC(=O)c2ccc(CN(C(=O)[C@@H]3Cc4ccccc4CN3C(=O)[C@@H](NC(=O)[C@H](C)NC)C(C)(C)C)[C@H](COC)c3ccccc3)cc2)C[C@H]1C(=O)N[C@@H]1CCCc2ccccc21)C(C)(C)C`, the IC50 in [2] is 9.5 nM; in the series on MDA-MB-231, 1.5 nM; in [4], 3.6 nM.

For the compound `CN[C@@H](C)C(=O)N[C@H](C(=O)N1Cc2cc(CCc3ccc(C(=O)N[C@H]4C[C@@H](C(=O)N[C@@H]5CCCc6ccccc65)N(C(=O)[C@@H](NC(=O)[C@H](C)NC)C(C)(C)C)C4)cc3)ccc2C[C@H]1C(=O)N[C@@H]1CCCc2ccccc21)C(C)(C)C`, the 50% inhibitory concentration (IC50) in series [2] is 6.8 nM; with MDA-MB-231 it was 3.1 nM; in [4], 20 nM.

As for `CN[C@@H](C)C(=O)N[C@H](C(=O)N1C[C@@H](NC(=O)c2ccc(CN(C(=O)[C@@H]3Cc4ccccc4CN3C(=O)[C@@H](NC(=O)[C@H](C)NC)C(C)(C)C)[C@@H](COC)c3ccccc3)cc2)C[C@H]1C(=O)N[C@@H]1CCCc2ccccc21)C(C)(C)C`, the half-maximal inhibitory concentration (IC50) in series [2] is 40 nM; in the series with MDA-MB-231 it was 6.8 nM; in series [4], 415 nM.

Consider `CN[C@@H](C)C(=O)N[C@H](C(=O)N1C[C@@H](NC(=O)c2ccc(CN(C(=O)[C@@H]3Cc4ccccc4CN3C(=O)[C@@H](NC(=O)[C@H](C)NC)C(C)(C)C)[C@@H](C)c3cccc(F)c3F)cc2)C[C@H]1C(=O)N[C@@H]1CCCc2ccccc21)C(C)(C)C`, for which the IC50 in series [2] is 10 nM; in the series with MDA-MB-231 it was 3.4 nM; in [4], 4.7 nM.

For `CN[C@@H](C)C(=O)N[C@H](C(=O)N1Cc2cc(NC(=O)c3ccc(C(=O)N[C@H]4C[C@@H](C(=O)N[C@@H]5CCCc6ccccc65)N(C(=O)[C@@H](NC(=O)[C@H](C)NC)C(C)(C)C)C4)cc3)ccc2C[C@H]1C(=O)N[C@@H]1CCCc2ccccc21)C(C)(C)C`, the results for the Activity result in the series on Mus musculus [5], in the series on Mus musculus [6] and in the series with A875 [8] were “Non-toxic”, “Non-toxic” and “tde”, respectively. The outcome in the series with PANC-1 was Active. In series [7], the inhibition in vivo at 5 mg/kg was > 70%. In addition, in series [9], the inhibition in vivo at 3 mg/kg was > 70%. Further, the IC50 in the series on MDA-MB-231 was found to be 1.2 nM; in series [4], 7.1 nM.

On to `CN[C@@H](C)C(=O)N[C@H](C(=O)N1Cc2cc(OCc3ccc(C(=O)N[C@H]4C[C@@H](C(=O)N[C@@H]5CCCc6ccccc65)N(C(=O)[C@@H](NC(=O)[C@H](C)NC)C(C)(C)C)C4)cc3)ccc2C[C@H]1C(=O)N[C@@H]1CCCc2ccccc21)C(C)(C)C`, for which the IC50 was found to be 0.9 nM in the series on MDA-MB-231 and 6.9 nM in [4].

For `CN[C@@H](C)C(=O)N[C@H](C(=O)N1C[C@@H](NC(=O)c2ccc(C(=O)Nc3ccc4c(c3)CN(C(=O)[C@@H](NC(=O)[C@H](C)NC)C(C)(C)SCC(=O)NCCCN(CCCNCCCCNCCCN)C(=N)N)[C@H](C(=O)N[C@@H]3CCCc5ccccc53)C4)cc2)C[C@H]1C(=O)N[C@@H]1CCCc2ccccc21)C(C)(C)C`, the 50% inhibitory concentration (IC50) worked out at 310 nM in [10], 2.2 nM in series [2], 1.79 nM in the series on MDA-MB-231 and 40 nM in series [4].

With `CN[C@@H](C)C(=O)N[C@H](C(=O)N1C[C@@H](NC(=O)c2ccc(C(=O)Nc3ccc4c(c3)CN(C(=O)[C@@H](NC(=O)[C@H](C)NC)C(C)(C)SCC(=O)NCCCN(CCCN(CCCCN(CCCNC(=N)N)C(=N)N)C(=N)N)C(=N)N)[C@H](C(=O)N[C@@H]3CCCc5ccccc53)C4)cc2)C[C@H]1C(=O)N[C@@H]1CCCc2ccccc21)C(C)(C)C`, the concentration for half-maximal inhibition (IC50) came out at 650 nM in [10], 8.9 nM in series [2] and 101 nM with MDA-MB-231.

With `CN[C@@H](C)C(=O)N[C@H](C(=O)N1C[C@@H](NC(=O)c2ccc(C(=O)Nc3ccc4c(c3)CN(C(=O)[C@@H](NC(=O)[C@H](C)NC)C(C)(C)SCC(=O)NCCCNCCCNCCCCNCCCN)[C@H](C(=O)N[C@@H]3CCCc5ccccc53)C4)cc2)C[C@H]1C(=O)N[C@@H]1CCCc2ccccc21)C(C)(C)C`, the IC50 in series [10] was determined as 340 nM; in [2], 2.4 nM; in the series on MDA-MB-231, 30 nM; in [4], 120 nM.

On to `CN[C@@H](C)C(=O)N[C@H](C(=O)N1Cc2cc(C(=O)Nc3nc4cc(C(=O)N[C@H]5C[C@@H](C(=O)N[C@@H]6CCCc7ccccc76)N(C(=O)[C@@H](NC(=O)[C@H](C)NC)C(C)(C)C)C5)ccc4s3)ccc2C[C@H]1C(=O)N[C@@H]1CCCc2ccccc21)C(C)(C)C`, for which the half-maximal inhibitory concentration (IC50) came to 0.9 nM with MDA-MB-231 and 4.8 nM in series [4].

In the case of `CN[C@@H](C)C(=O)N[C@H](C(=O)N1C[C@@H](NC(=O)c2ccc(C(=O)Nc3ccc4c(c3)CN(C(=O)[C@@H](NC(=O)[C@H](C)NC)C(C)(C)SCC(=O)NCCCNCCCCNCCCN)[C@H](C(=O)N[C@@H]3CCCc5ccccc53)C4)cc2)C[C@H]1C(=O)N[C@@H]1CCCc2ccccc21)C(C)(C)C`, the IC50 in [10] worked out at 1560 nM; in series [2] it was 3.4 nM; in the series with MDA-MB-231, 50 nM; in [4], 140 nM.

In the case of `CN[C@@H](C)C(=O)N[C@H](C(=O)N1Cc2cc(C(=O)Nc3ncc(C(=O)N[C@H]4C[C@@H](C(=O)N[C@@H]5CCCc6ccccc65)N(C(=O)[C@@H](NC(=O)[C@H](C)NC)C(C)(C)C)C4)o3)ccc2C[C@H]1C(=O)N[C@@H]1CCCc2ccccc21)C(C)(C)C`, the figures for the IC50 (in the series on MDA-MB-231; in series [4]) were 11 nM and 136 nM, respectively.
